16 compounds from ChEMBL document CHEMBL4359926, “Design, synthesis, and evaluation of potent novel peroxisome proliferator-activated receptor γ indole partial agonists” (Bioorg Med Chem Lett, 2019) can be followed below.

Data set [1] has as its target T1, Peroxisome proliferator-activated receptor gamma (Homo sapiens, UniProt P37231).
T1 sequence (P37231 whole entry): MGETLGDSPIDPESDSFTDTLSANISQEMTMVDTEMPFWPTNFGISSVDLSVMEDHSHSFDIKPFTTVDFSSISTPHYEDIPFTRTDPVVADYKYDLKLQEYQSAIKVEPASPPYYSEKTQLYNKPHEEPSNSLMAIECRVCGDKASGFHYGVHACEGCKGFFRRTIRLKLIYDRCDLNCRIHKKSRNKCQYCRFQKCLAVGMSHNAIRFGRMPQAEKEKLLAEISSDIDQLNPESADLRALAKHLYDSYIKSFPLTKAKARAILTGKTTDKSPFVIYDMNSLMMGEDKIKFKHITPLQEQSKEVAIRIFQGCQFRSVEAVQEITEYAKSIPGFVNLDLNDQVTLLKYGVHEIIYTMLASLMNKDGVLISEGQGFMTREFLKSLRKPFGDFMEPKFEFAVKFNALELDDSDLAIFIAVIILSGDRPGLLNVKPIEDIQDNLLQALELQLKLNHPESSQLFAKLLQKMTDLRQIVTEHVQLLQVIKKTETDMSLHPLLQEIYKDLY
The data set is described as follows: Displacement of fluormone PPAR green tracer ligand from recombinant GST-tagged PPARgamma ligand binding domain (unknown origin) incubated for 4 hrs by competitive fluorescence polarization binding assay.

Data set [2] concerns the target T2, PPARgamma2 (peroxisome proliferator-activated receptor gamma) (Homo sapiens, UniProt P37231).
T2 sequence (P37231 whole entry): T1 sequence (P37231 whole entry)
The experiment in a line: Transactivation activity at human PPARgamma2 cotransfected with PPRE X3-TK-luc in human HEK293 cells incubated for 24 hrs by luciferase reporter gene assay relative to rosiglitazone. In kind it is cell-based. A digest of the protocol:
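HEK-293 cells grown in DMEM with 4.5 g/liter glucose and 10% bovine calf serum at 37°C, 5% CO₂. Co-transfected with human PPARγ2 plasmid and PPRE X3-TK-luc, then left 16 h. Compounds at 100 to 0.001 μM (10-fold steps), 0.1% DMSO final, for 24 h. Lysate luciferase read by luminescence.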
A general note: A reporter such as luciferase makes a cellular process visible.

In data set [3] the target is T3, Peroxisome proliferator-activated receptor gamma (Mus musculus) (UniProt P37238).
T3 sequence (whole entry): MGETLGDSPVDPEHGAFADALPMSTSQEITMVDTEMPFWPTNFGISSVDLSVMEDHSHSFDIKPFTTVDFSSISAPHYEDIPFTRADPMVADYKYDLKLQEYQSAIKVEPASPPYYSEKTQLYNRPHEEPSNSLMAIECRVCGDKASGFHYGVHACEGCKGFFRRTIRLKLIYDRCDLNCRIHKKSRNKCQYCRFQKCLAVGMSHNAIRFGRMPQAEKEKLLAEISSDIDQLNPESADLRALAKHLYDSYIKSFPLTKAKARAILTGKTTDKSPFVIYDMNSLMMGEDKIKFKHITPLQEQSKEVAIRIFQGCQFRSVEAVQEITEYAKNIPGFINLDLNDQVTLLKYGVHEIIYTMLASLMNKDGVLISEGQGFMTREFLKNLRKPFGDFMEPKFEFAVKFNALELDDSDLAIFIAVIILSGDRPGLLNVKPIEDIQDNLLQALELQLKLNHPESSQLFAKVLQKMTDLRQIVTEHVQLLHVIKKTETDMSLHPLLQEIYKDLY
The data set is described as follows: Partial agonist activity at PPARgamma in mouse 3T3-L1 cells assessed as decrease in PPARgamma S273 phosphorylation at 10 uM preincubated for 24 hrs followed by TNFalpha stimulation for 3 hrs by Western blotting analysis.

In data set [4] the target is T4, Peroxisome proliferator-activated receptor gamma (Mus musculus, UniProt P37238).
T4 sequence (P37238 whole entry): T3 sequence (whole entry)
The experiment in a line: Induction of PPARgamma-mediated adipogenesis in mouse 3T3L1 cells assessed as increase in cell differentiation at 10 uM compound treatment renewed every 2 days and measured on day 7 by Oil-red O staining based assay. Particulars: 48 h. A digest of the protocol:
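3T3-L1 cells were induced with DMEM/10% FBS containing 1 μg/ml insulin, 1 μM dexamethasone and 0.5 mM IBMX plus compounds (10 μM) for 48 h. They were then kept in maintenance DMEM/10% FBS with compounds, with medium renewed every 2 days. At day 7 cells were fixed in 4% formaldehyde for 30 min and stained with 0.3% Oil Red O for 1 h at 37 °C. Lipid droplets were viewed by microscopy; DMSO 0.1% final.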

Data set [5] has as its target T4, Peroxisome proliferator-activated receptor gamma. The data set is described as follows: Induction of PPARgamma-mediated adipogenesis in mouse 3T3L1 cells assessed as upregulation of FABP4 mRNA expression at 10 uM by qRT-PCR analysis. In kind it is cell-based. A digest of the protocol:
(§1)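 Confluent 3T3-L1 cells were differentiated in 10% FBS/DMEM with 0.5 mmol/L IBMX, 1 μmol/L dexamethasone and 10 μg/mL insulin plus compounds (10 μM) for 48 h, then 10 μg/mL insulin alone for another 48 h. RNA was extracted and analyzed by qRT-PCR (35 cycles). Relative mRNA was calculated by ΔΔCt normalized to TBP.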
(In general: Quantitative PCR measures a nucleic acid by following its amplification.)

Data set [6] shares this target. The data set is described as follows: Induction of PPARgamma-mediated adipogenesis in mouse 3T3L1 cells assessed as upregulation of Glut4 mRNA expression at 10 uM by qRT-PCR analysis. The format is cell-based. A digest of the protocol:
as §1

Data set [7] has the same target. The experiment in a line: Induction of PPARgamma-mediated adipogenesis in mouse 3T3L1 cells assessed as upregulation of LPL mRNA expression at 10 uM by qRT-PCR analysis. The format is cell-based. A digest of the protocol: as §1
The target in data set [8] is T5, Peroxisome proliferator-activated receptor gamma (Homo sapiens) (UniProt P37231).
T5 sequence (whole entry): T1 sequence (P37231 whole entry)
The experiment in a line: Potency index, ratio of UHC1 IC50 to compound IC50 for displacement of fluormone PPAR green tracer ligand from recombinant GST-tagged PPARgamma ligand binding domain (unknown origin) incubated for 4 hrs by competitive fluorescence polarization binding assay. Background: Polarisation of emitted light reports the rotation of a fluorescent probe.

The target in data set [9] is T3, Peroxisome proliferator-activated receptor gamma (Mus musculus). The data set is described as follows: Partial agonist activity at PPARgamma in mouse 3T3-L1 cells assessed as decrease in PPARgamma S273 phosphorylation by measuring upregulation of adiponectin mRNA expression at 10 uM by qRT-PCR analysis. The format is cell-based.
The target is the same in data set [10]. The data set is described as follows: Partial agonist activity at PPARgamma in mouse 3T3-L1 cells assessed as decrease in PPARgamma S273 phosphorylation by measuring upregulation of adipsin mRNA expression at 10 uM by qRT-PCR analysis. In kind it is cell-based.
Data set [11] shares this target. The experiment in a line: Partial agonist activity at PPARgamma in mouse 3T3L1 cells assessed as decrease in PPARgamma S273 phosphorylation by measuring upregulation of Car3 mRNA expression at 10 uM by qRT-PCR analysis. In kind it is cell-based.

pIC50, pKi: −log10 of the molar value. Calls of active or inactive are those of the source. No cut-off for these calls is given here. Bounds are passed on as bounds.

As a reminder, the pIC50 is −log10 of the IC50, conventionally taken in molar units. By pKi is commonly meant the Ki on a negative log10 scale, so that one unit is a factor of ten.

For the compound `Cc1c(C)n(Cc2ccc(-c3ccccc3C(=O)O)cc2)c2ccc(C(=O)NCc3ccc4c(c3)OCO4)cc12`, in data set [1], the negative logarithm of the IC50 (pIC50) was 7.82 and the pKi is 7.92. The same compound came in with an Emax at 24 h in data set [2] of 36%.

Regarding `Cc1c(C)n(Cc2ccc(-c3ccccc3C(=O)O)cc2)c2ccc(C(=O)NCc3cccnc3)cc12`, in data set [1], the negative logarithm of the IC50 (pIC50) is 6.27 and the pKi was 6.36. The compound also returned an Emax at 24 h in data set [2] of 45%. Further, the inhibition result in data set [3] is “Active”.

For the compound `Cc1c(C)n(Cc2ccc(-c3ccccc3C(=O)O)cc2)c2ccc(C(=O)NCC3CCNCC3)cc12`, in [1], the negative-log IC50 (pIC50) is 4.92 and the pKi was 5.02. In [2], this compound yielded an Emax at 24 h of 11%.

For the compound `Cc1c(C)n(Cc2cccc(C(F)(F)F)c2)c2ccc(C(=O)NCc3ccccn3)cc12`, in [1], the negative-log IC50 (pIC50) is 6.73 and the negative-log Ki (pKi) is 6.84. Also, in [2], the Emax at 24 h was 59%.

As for `Cc1c(C)n(Cc2ccc(-c3ccccc3C(=O)O)cc2)c2ccc(C(=O)NCCc3ccc(O)cc3)cc12`, in data set [1], the pIC50 is 7.32 and the pKi is 7.42. In addition, the Emax at 24 h in data set [2] is 31%.

Turning to `CN(CCOc1ccc(CC2SC(=O)NC2=O)cc1)c1ccccn1` (configuration not stated) [ROSIGLITAZONE], the outcome in data set [4], in data set [5], in data set [6] and in [7] was Active. The inhibition entry in [3] is “Active”.

Turning to `Cc1c(C)n(Cc2ccc(-c3ccccc3C(=O)O)cc2)c2ccc(C(=O)NC3CCNCC3)cc12`, in [1], the negative-log IC50 (pIC50) was 4.38 and the negative-log Ki (pKi) is 4.49. For the same compound, in data set [2], the Emax at 24 h was determined as 17%.

Regarding `Cc1c(C)n(Cc2ccc(-c3ccccc3C(=O)O)cc2)c2ccc(C(=O)NCc3ccc(S(N)(=O)=O)cc3)cc12`, in data set [1], the pIC50 is 6.51 and the pKi is 6.61. This compound returned an Emax at 24 h in data set [2] of 0%.

Take `Cc1c(C)n(Cc2cccc(C(F)(F)F)c2)c2ccc(C(=O)NCc3ccc4c(c3)OCO4)cc12`: in data set [1], the pIC50 is 7.80. In addition, the Emax at 24 h in data set [2] was found to be 32%.

Turning to `Cc1c(C)n(Cc2cccc(C(F)(F)F)c2)c2ccc(C(=O)N[C@@H](Cc3ccc(O)cc3)C(=O)O)cc12`, in data set [1], the pIC50 is 6.46 and the pKi is 6.57. The Emax at 24 h in [2] turned out to be 44%.

`Cc1c(C)n(Cc2ccc(-c3ccccc3C(=O)O)cc2)c2ccc(C(=O)NCc3ccccn3)cc12`: in [1], the pIC50 is 7.47 and the pKi was 7.57. Also, the Emax at 24 h in [2] was found to be 15%.

Consider `COc1cc(CNC(=O)c2ccc3c(c2)c(C)c(C)n3Cc2cccc(C(F)(F)F)c2)ccc1O`, for which the pIC50 in data set [1] is 8.00. In data set [2], the Emax at 24 h is 46%.

With `Cc1c(C)n(Cc2ccc(-c3ccccc3C(=O)O)cc2)c2ccc(C(=O)NCc3cccc(OCC(=O)O)c3)cc12`, in data set [1], the pIC50 was 7.18 and the negative logarithm of the Ki (pKi) is 7.28. In data set [2], this compound came in with an Emax at 24 h of 56%.

Consider `COc1ccc(OC)c(CNC(=O)c2ccc3c(c2)c(C)c(C)n3Cc2cccc(C(F)(F)F)c2)c1`, for which, in data set [1], the negative logarithm of the IC50 (pIC50) is 7.32 and the pKi is 7.42. This compound also came in with an Emax at 24 h in data set [2] of 27%.

For `COc1cc(CNC(=O)c2ccc3c(c2)c(C)c(C)n3Cc2ccc(-c3ccccc3C(=O)O)cc2)ccc1O`, in [8], the Ratio IC50 was over 30. For the same compound, in data set [1], the pIC50 was 7.77. For the same compound, the pKi in [1] was 7.89. The compound further registered an Emax at 24 h in data set [2] of 15%. For the same compound, the result in data set [9], in data set [10] and in data set [11] was Active. The result in data set [5], in data set [6] and in data set [7] was Active. Besides, the inhibition entry in data set [3] is “Active”.

For the compound `Cc1c(C)n(Cc2ccc(-c3ccccc3C(=O)O)cc2)c2ccc(C(=O)O)cc12`, in data set [1], the negative logarithm of the IC50 (pIC50) is 5.31 and the negative-log Ki (pKi) is 5.42. Also, in [2], the Emax at 24 h amounted to 16%.
